Results reported in ChEMBL document CHEMBL1158747, “Cyclic peptides of the nocardamine class from a marine-derived bacterium of the genus Streptomyces” (J Nat Prod, 2005).
Values after ≈ are worked out from the molar mass of the structure shown. Active and inactive are the calls of the source. The rule behind the calls is not given here.

How the values were obtained:
Staphylococcus aureus = assay: Antibacterial activity against Staphylococcus aureus ATCC 6538 at 200 ug/mL; format: functional, organism-based
Micrococcus luteus = assay: Antibacterial activity against Micrococcus luteus ATCC 10240 at 200 ug/mL; format: functional, organism-based
Proteus vulgaris = assay: […] activity against Proteus vulgaris ATCC 3851 at 200 ug/mL; format: functional, organism-based
Candida albicans = assay: Antifungal activity against Candida albicans ATCC 10231 at 200 ug/mL; format: functional, organism-based
Trichophyton rubrum = assay: Antifungal activity against Trichophyton rubrum IFO 6204 at 200 ug/mL; format: functional, organism-based
[1] = Inhibition of Staphylococcus aureus sortase B
Outline: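 Recombinant sortase B enzyme; inhibition given as EC50 in µg/mL.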

Klebsiella pneumoniae = assay: Antibacterial activity against Klebsiella pneumoniae ATCC 10031 at 200 ug/mL; format: functional, organism-based
Bacillus subtilis = assay: Antibacterial activity against Bacillus subtilis ATCC 6633 at 200 ug/mL; format: functional, organism-based
Escherichia coli = assay: Antibacterial activity against Escherichia coli ATCC 11775 at 200 ug/mL; format: functional, organism-based
[2] = system: Trichophyton mentagrophytes; assay: Antifungal activity against Trichophyton mentagrophytes IFO 40996 at 200 ug/mL; format: functional, organism-based
Salmonella typhimurium = assay: Antibacterial activity against Salmonella Typhimurium ATCC 14028 at 200 ug/mL; format: functional, organism-based; details: Salmonella enterica subsp. enterica serovar Typhimurium

Q: What does the source list for `O=C1CCC(=O)NCCCCCN(O)C(=O)CCC(=O)NCCCCCN(O)C(=O)CCC(=O)NCCCCCN1` [DEHYDROXYNOCARDAMINE]?
A: Activity (Staphylococcus aureus): inactive; Activity (Micrococcus luteus): inactive; Activity (Proteus vulgaris): inactive; Activity (Candida albicans): inactive; Activity (Trichophyton rubrum): inactive; EC50 [1]: 88.3 µg/mL (≈ 151 µM); Activity (Klebsiella pneumoniae): inactive; Activity (Bacillus subtilis): inactive; Activity (Escherichia coli): inactive; Activity [2]: inactive; Activity (Salmonella typhimurium): inactive

Q: For `O=C1CCC(=O)N(O)CCCCCNC(=O)CCC(=O)N(O)CCCCNC(=O)CCC(=O)N(O)CCCCCN1` [DESMETHYLENYLNOCARDAMINE], which Activity (Staphylococcus aureus) is on record?
A: The Activity was “inactive”.

Q: What about the Activity (Micrococcus luteus) of the same compound?
A: Its Activity is “inactive”.

Q: What about the Activity (Proteus vulgaris) of the same compound?
A: The Activity was “inactive”.

Q: And the Activity (Candida albicans)?
A: Its Activity is “inactive”.

Q: And the Activity (Trichophyton rubrum)?
A: Its Activity is “inactive”.

Q: And the EC50 [1]?
A: The EC50 was 126.4 µg/mL (≈ 215 µM).

Q: What about the Activity (Klebsiella pneumoniae) of the same compound?
A: The Activity was “inactive”.

Q: And the Activity (Bacillus subtilis)?
A: Its Activity is “inactive”.

Q: What about the Activity (Escherichia coli) of the same compound?
A: The Activity was “inactive”.

Q: What about the Activity [2] of the same compound?
A: The Activity was “inactive”.

Q: And the Activity (Salmonella typhimurium)?
A: Its Activity is “inactive”.

Q: With `O=C1CCC(=O)N(O)CCCCCNC(=O)CCC(=O)N(O)CCCCCNC(=O)CCC(=O)N(O)CCCCCN1` [NOCARDAMINE] as the compound, how does the Activity (Staphylococcus aureus) read?
A: The Activity was “inactive”.

Q: And the Activity (Micrococcus luteus)?
A: Its Activity is “inactive”.

Q: And the Activity (Proteus vulgaris)?
A: Its Activity is “inactive”.

Q: And the Activity (Candida albicans)?
A: Its Activity is “inactive”.

Q: And the Activity (Trichophyton rubrum)?
A: The Activity was “inactive”.

Q: And the EC50 [1]?
A: Its EC50 is over 200 µg/mL.

Q: And the Activity (Klebsiella pneumoniae)?
A: Its Activity is “inactive”.

Q: And the Activity (Bacillus subtilis)?
A: Its Activity is “inactive”.

Q: What about the Activity (Escherichia coli) of the same compound?
A: The Activity was “inactive”.

Q: And the Activity [2]?
A: The Activity was “inactive”.

Q: And the Activity (Salmonella typhimurium)?
A: Its Activity is “inactive”.
